Laboratory results taken from ChEMBL document CHEMBL3784921, “Mimicking of Arginine by Functionalized N(ω)-Carbamoylated Arginine As a New Broadly Applicable Approach to Labeled Bioactive Peptides: High Affinity Angiotensin, Neuropeptide Y, Neuropeptide FF, and Neurotensin Receptor Ligands As Examples” (J Med Chem, 2016).
One block for each molecule: values may come before it. *1 amine or outer side, *2 acyl side, *3 side chain or, on linkers, in order; H or OH if unused. Where a SMILES comes first, the peptide text is derived from it. [ ]: non-standard residue; d: D form. X2 = NCCCCNC(=O)/N=C(\N)NCCC[C@H](N[*:1])C(=O)[*:2]

Tests used:
[1] = molecular target: Neurotensin receptor type 1 (Homo sapiens, UniProt P30989); test: Displacement of [3H]-{Nomega-[N-(4-propanoylaminobutyl)aminocarbonyl]}Arg-Arg-ProTyr-Ile-Leu-OH Tris(hydrotrifluoroacetate) from NTSR1 in human HT-29 cells after 2 hrs by liquid scintillation counting; assay type: cell-based
[2] = Chemical stability of compound at 120 uM at pH 7 at 21 degC after 24 to 48 hrs by reversed-phase HPLC analysis; assay type: physicochemical; settings: buffer, pH 7, 120 µM
Procedure, shortened: (§1)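 Peptide incubated in phosphate buffer (PBS), pH 7.0, 21 °C, for 24 or 48 h. Remaining intact peptide assessed by reversed-phase HPLC chromatograms.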

[3] = Chemical stability of compound at 150 uM at pH 7 at 21 degC after 24 to 48 hrs by reversed-phase HPLC analysis; assay type: physicochemical; settings: buffer, pH 7, 150 µM
Procedure, shortened: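 Peptide incubated in phosphate buffer (PBS), pH 7.0, 21 °C, for 24 or 48 h. Remaining intact peptide assessed from reversed-phase HPLC chromatograms.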

[4] = Drug degradation in human HT-29 cells at 50 uM after 2 hrs by reversed-phase HPLC analysis; assay type: ADME, cell-based; settings: read-out: Drug degradation
Procedure, shortened: (§2)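 Stability tested under binding-assay conditions for up to 6 h: AT1 ligands with CHO-hAT1 cells and NTSR1 ligands with HT-29 cells. Samples analysed by reversed-phase HPLC chromatography.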

[5] = Drug degradation in CHO cells expressing human AT1 receptor at 50 uM after 2 hrs by reversed-phase HPLC analysis; assay type: ADME, cell-based, Cricetulus griseus; settings: chinese hamster, read-out: Drug degradation; procedure, shortened: as §2
[6] = molecular target: T1, Type-1 angiotensin II receptor (Homo sapiens, UniProt P30556); test: Displacement of [3H]-Asp-{Nomega-[N-(4-propanoylaminobutyl)aminocarbonyl]}Arg-ValTyr-Ile-His-Pro-Phe-OH Tris(hydrotrifluoroacetate) from human AT1 receptor transfected in CHO cells co-expressing Galpha16-mtAEQ after 2 hrs by liquid scintillation counting; assay type: cell-based
T1 sequence (P30556 whole entry): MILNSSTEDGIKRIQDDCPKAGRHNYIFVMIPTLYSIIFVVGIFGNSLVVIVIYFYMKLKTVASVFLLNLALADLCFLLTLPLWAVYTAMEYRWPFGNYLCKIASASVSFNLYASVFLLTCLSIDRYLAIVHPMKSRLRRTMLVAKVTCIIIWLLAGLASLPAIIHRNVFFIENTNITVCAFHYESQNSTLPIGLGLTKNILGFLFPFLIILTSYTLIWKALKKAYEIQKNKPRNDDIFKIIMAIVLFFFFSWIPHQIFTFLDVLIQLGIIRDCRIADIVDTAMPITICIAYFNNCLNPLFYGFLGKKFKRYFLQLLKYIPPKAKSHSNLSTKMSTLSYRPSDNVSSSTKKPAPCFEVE

[7] = molecular target: T1, Type-1 angiotensin II receptor; test: Agonist activity at human AT1 receptor transfected in CHO cells co-expressing Galpha16-mtAEQ assessed as induction of intracellular Ca2+ mobilization by bioluminescence assay; assay type: functional, cell-based
[8] = Chemical stability of compound at 200 uM at pH 7 at 21 degC after 24 to 48 hrs by reversed-phase HPLC analysis; assay type: physicochemical; settings: buffer, pH 7, 200 µM; procedure, shortened: as §1

Sequence of Neurotensin receptor type 1 (P30989 whole entry): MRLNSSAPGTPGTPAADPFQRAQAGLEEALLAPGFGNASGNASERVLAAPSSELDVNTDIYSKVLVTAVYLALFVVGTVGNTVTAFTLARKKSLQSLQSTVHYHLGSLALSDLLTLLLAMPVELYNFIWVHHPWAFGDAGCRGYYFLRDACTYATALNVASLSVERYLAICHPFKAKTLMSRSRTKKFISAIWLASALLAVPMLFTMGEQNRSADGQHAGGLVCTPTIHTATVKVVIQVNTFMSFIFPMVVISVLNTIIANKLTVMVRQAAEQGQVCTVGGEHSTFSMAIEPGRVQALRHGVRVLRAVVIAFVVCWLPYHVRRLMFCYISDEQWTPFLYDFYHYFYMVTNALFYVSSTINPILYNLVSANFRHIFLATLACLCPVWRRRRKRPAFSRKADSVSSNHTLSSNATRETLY

IC50 [1]: 3.16 nM
Ki [1]: 1.1 nM
SMILES: COc1cccc(OC)c1-c1cc(C(=O)NC2(C(=O)O)C3CC4CC(C3)CC2C4)nn1-c1ccc(C(=O)N(C)CCCN(C)C)cc1C(C)C (stereo not drawn)

SMILES: CC[C@H](C)[C@H](NC(=O)[C@H](Cc1ccc(O)cc1)NC(=O)[C@@H](NC(=O)[C@H](CCCN/C(N)=N/C(=O)NCCCCNC(=O)CCCCC[n+]1cc(S(=O)(=O)[O-])ccc1/C=C/c1cc2ccc(N(CC)CC)cc2oc1=O)NC(=O)[C@@H](N)CC(=O)O)C(C)C)C(=O)N[C@@H](Cc1cnc[nH]1)C(=O)N1CCC[C@H]1C(=O)N[C@@H](Cc1ccccc1)C(=O)O.O=C(O)C(F)(F)F.O=C(O)C(F)(F)F.O=C(O)C(F)(F)F
Stability [2]: Stable

SMILES: CC[C@H](C)[C@H](NC(=O)[C@H](Cc1ccc(O)cc1)NC(=O)[C@@H]1CCCN1C(=O)[C@H](CCCNC(=N)N)NC(=O)[C@@H](N)CCCN/C(N)=N/C(=O)NCCCCNC(=O)CCCCC[n+]1cc(S(=O)(=O)[O-])ccc1/C=C/c1cc2ccc(N(CC)CC)cc2oc1=O)C(=O)N[C@@H](CC(C)C)C(=O)O.O=C(O)C(F)(F)F.O=C(O)C(F)(F)F.O=C(O)C(F)(F)F
Stability [3]: Stable

metabolised at 2 h, 50 µM [4]: < 5.5%
SMILES: CCC(=O)NCCOCCOCCNC(=O)/N=C(\N)NCCC[C@H](N)C(=O)N[C@@H](CCCNC(=N)N)C(=O)N1CCC[C@H]1C(=O)N[C@@H](Cc1ccc(O)cc1)C(=O)N[C@H](C(=O)N[C@@H](CC(C)C)C(=O)O)[C@@H](C)CC

metabolised at 2 h, 50 µM [5]: < 5.5%
SMILES: CCC(=O)NCCOCCOCCNC(=O)/N=C(\N)NCCC[C@H](NC(=O)[C@@H](N)CC(=O)O)C(=O)N[C@H](C(=O)N[C@@H](Cc1ccc(O)cc1)C(=O)N[C@H](C(=O)N[C@@H](Cc1cnc[nH]1)C(=O)N1CCC[C@H]1C(=O)N[C@@H](Cc1ccccc1)C(=O)O)[C@@H](C)CC)C(C)C

metabolised at 2 h, 50 µM [4]: < 5.5%
SMILES: CC[C@H](C)[C@H](NC(=O)[C@H](Cc1ccc(O)cc1)NC(=O)[C@@H]1CCCN1C(=O)[C@H](CCCNC(=N)N)NC(=O)[C@@H](N)CCCNC(=N)N)C(=O)N[C@@H](CC(C)C)C(=O)O

SMILES: CC[C@H](C)[C@H](NC(=O)[C@H](Cc1ccc(O)cc1)NC(=O)[C@@H]1CCCN1C(=O)[C@H](CCCNC(=N)N)NC(=O)[C@@H](N)CCCN/C(N)=N/C(=O)NCCCCNC(=O)CCCCCN1\C(=C/C=C/C=C/C2=[N+](C)c3ccccc3C2(C)C)C(C)(C)c2ccccc21)C(=O)N[C@@H](CC(C)C)C(=O)O.O=C(O)C(F)(F)F.O=C(O)C(F)(F)F.O=C(O)C(F)(F)F.O=C(O)C(F)(F)F.[Br-]
Stability [3]: Stable

SMILES: CC[C@H](C)[C@H](NC(=O)[C@H](Cc1ccc(O)cc1)NC(=O)[C@@H](NC(=O)[C@H](CCCN/C(N)=N/C(=O)NCCCCNC(=O)CCCCCN1\C(=C/C=C/C=C/C2=[N+](C)c3ccccc3C2(C)C)C(C)(C)c2ccccc21)NC(=O)[C@@H](N)CC(=O)O)C(C)C)C(=O)N[C@@H](Cc1cnc[nH]1)C(=O)N1CCC[C@H]1C(=O)N[C@@H](Cc1ccccc1)C(=O)O.O=C(O)C(F)(F)F.O=C(O)C(F)(F)F.O=C(O)C(F)(F)F.O=C(O)C(F)(F)F.[Br-]
Stability [2]: Stable

SMILES: CC[C@H](C)[C@H](NC(=O)[C@H](Cc1ccc(O)cc1)NC(=O)[C@@H](NC(=O)[C@H](CCCN/C(N)=N/C(=O)NCCCCN)NC(=O)[C@@H](N)CC(=O)O)C(C)C)C(=O)N[C@@H](Cc1cnc[nH]1)C(=O)N1CCC[C@H]1C(=O)N[C@@H](Cc1ccccc1)C(=O)O.O=C(O)C(F)(F)F.O=C(O)C(F)(F)F.O=C(O)C(F)(F)F.O=C(O)C(F)(F)F (H-D[X2]VYIHPF-OH)
IC50 [6]: 6.17 nM
Ki [6]: 2.1 nM
EC50 [7]: 1.4 nM
Stability [8]: Stable
